Experimental data reported in publication PMC2647014 (Journal of the American Chemical Society, 2008).

Assays:
[1] = Stability to hydrolysis of the imide ring in PBS buffer; assay type: physicochemical
Outline: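 Fluorophore-bearing model peptides are incubated in PBS at pH 6, 7 and 8 and 28 °C, with fluorescence monitored in a 96-well plate over 24 hrs. For the 4-DMAP peptide, percent conversion is the percent loss of fluorescence from time zero.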

[2] = Stability toward 4-methylpiperidine / piperidine; assay type: physicochemical; details: during preparation of fluorescent peptides by SPPS
Outline: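 Resin-bound model peptides are treated with 4-methylpiperidine under conditions simulating a standard Fmoc-deprotection cycle. Treated and untreated samples are cleaved from the resin under acidic conditions. Crude mixtures are analysed by HPLC and ESI mass spectrometry for hydrolysis byproducts.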

[3] = cited from earlier work
[4] = Photophysical properties of the fluorescent KR peptides; assay type: physicochemical; details: visible spectrum

CN(C)c1ccc2cc3c(cc2c1)C(=O)NC3=O [6-DMN, 6-N,N-dimethylamino-2,3-naphthalimide, reference compound]
emission maximum of fluorescent species from hydrolysis ([1]; hydrolysis product, high pH): 470-480 nm

CN(C)c1ccc2c3c(cccc13)C(=O)N(C[C@H](NC(=O)OCC1c3ccccc3-c3ccccc31)C(=O)O)C2=O [compound 4, N-α-Fmoc-(4-N,N-Dimethylamino-1,8-naphthalimido)-alanine]
susceptibility to piperidine (in words) [2]: shows no susceptibility to piperidine

CN(C)c1ccc2cc(C(=O)CBr)ccc2c1 [BADAN, 6-bromoacetyl-2-dimethylaminonaphthalene]
fluorescence quantum yield in water (Φwater) [3]: 0.18

CN(C)c1ccc2c3c(cccc13)C(=O)N(C[C@H](N)C(=O)O)C2=O [4-DMNA, 4-N,N-dimethylamino-1,8-naphthalimidoalanine]
wavelength of excitation of the fluorophore / amino acid [4]: 400-450 nm | relative stability of fluorescent side-chain (in words) ([1]; compared with 4-DAPA and 6-DMNA): significantly more stable than those of 4-DAPA and 6-DMNA

CN(C)c1ccc2c(c1)C(=O)NC2=O [4-DMAP, 4-N,N-dimethylaminophthalimide, reference compound]
hydrolysis product fluorescence (in words) ([1]; hydrolysis of the imide ring, high pH): non-fluorescent byproduct

CN(C)c1ccc2c3c(cccc13)C(=O)NC2=O [4-DMN, 4-N,N-dimethylamino-1,8-naphthalimide]
fluorescence emission after 24 hrs (in words) ([1]; PBS buffer, 28 °C, 24 hrs, Figure 2b, harshest conditions anticipated): no significant change in fluorescence
